Source: PubChem (several laboratories)
bovine MsrA act – bovine methionine sulfoxide reductase A activation. purified bovine MsrA, absorbance read-out. activation, % at 10.6 µM. 360,000 compounds, 0.3% hits; in the data active = activation above about 7.5%;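 note: 0% = vehicle and 100% = reference activator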
m5-HT2A agonist – agonists of mouse serotonin 5-HT2A receptor (HTR2A). P35363. CHO-K1 mHTR2A beta-arrestin complementation, luminescence; percent of 30 µM serotonin response. activation, % at 7.6 µM. 360,000 compounds, 0.66% hits. AID 624169;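 active = activation above a run cutoff, the mean activation of all tested compounds plus 3 SD, cut at about 14% in these data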;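 note: 0% = plate median of compound wells and 100% = 30 µM serotonin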
MsrA inh – inhibitors of bovine MsrA | 360,000 compounds, 0.75% hits | purified bovine MsrA, absorbance read-out | AID 651718 | inhibition, % at 15.5 µM; in the data active = inhibition above about 4.5%;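 note: 0% = vehicle wells with enzyme and 100% = reference inhibitor wells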
Tb MetRS inh – blocks T. brucei methionyl-tRNA synthetase activity; purified T. brucei MetRS, ATP depletion, Kinase-Glo luminescence; inhibition, % at 11.9 µM; 360,000 compounds, 0.4% hits;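 active = inhibition above a per-plate cutoff of the control wells' mean inhibition plus 3 SD, cut at about 5.5% in these data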;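 note: 0% = DMSO wells median and 100% = median of wells with control inhibitor compound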
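Material: T. brucei methionyl-tRNA synthetase, purified; reagent: substrates ATP, L-methionine and bulk Escherichia coli tRNA; dosing: 11.9 µM single point; timing: 15 min plus 2 h at 25 °C; detection: luminescence of leftover ATP; evaluation: % inhibition; control set: DMSO-only wells as low control; replicates: singlicate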
AI-2 QS modul – modulators of Vibrio harveyi AI-2 quorum sensing system; Vibrio harveyi JMH597 AI-2 luminescence/OD600 ratio, 9 h; hits give low values; strain lacks LuxN and CqsS sensors; 0 = neutral-control median; activity change, % at 7.5 µM; 300,000 compounds, 0.4% hits; AID 2094; in the data active = activity change below about -75%, passing the limit was not always enough; inconclusive = no clear call, values can overlap the other calls;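 note: luminescence divided by OD600 gain over 9 h not by final OD600 alone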
AHR act – activators of human aryl hydrocarbon receptor | P35869 | AHR-responsive luciferase reporter cells, luminescence | activation, % at 5 µM | 320,000 compounds, 2.5% hits | AID 2796; in the data active = activation above about 47%;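 note: 0% = vehicle wells and 100% = reference agonist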
Target sequence (P35869 whole entry, looked up): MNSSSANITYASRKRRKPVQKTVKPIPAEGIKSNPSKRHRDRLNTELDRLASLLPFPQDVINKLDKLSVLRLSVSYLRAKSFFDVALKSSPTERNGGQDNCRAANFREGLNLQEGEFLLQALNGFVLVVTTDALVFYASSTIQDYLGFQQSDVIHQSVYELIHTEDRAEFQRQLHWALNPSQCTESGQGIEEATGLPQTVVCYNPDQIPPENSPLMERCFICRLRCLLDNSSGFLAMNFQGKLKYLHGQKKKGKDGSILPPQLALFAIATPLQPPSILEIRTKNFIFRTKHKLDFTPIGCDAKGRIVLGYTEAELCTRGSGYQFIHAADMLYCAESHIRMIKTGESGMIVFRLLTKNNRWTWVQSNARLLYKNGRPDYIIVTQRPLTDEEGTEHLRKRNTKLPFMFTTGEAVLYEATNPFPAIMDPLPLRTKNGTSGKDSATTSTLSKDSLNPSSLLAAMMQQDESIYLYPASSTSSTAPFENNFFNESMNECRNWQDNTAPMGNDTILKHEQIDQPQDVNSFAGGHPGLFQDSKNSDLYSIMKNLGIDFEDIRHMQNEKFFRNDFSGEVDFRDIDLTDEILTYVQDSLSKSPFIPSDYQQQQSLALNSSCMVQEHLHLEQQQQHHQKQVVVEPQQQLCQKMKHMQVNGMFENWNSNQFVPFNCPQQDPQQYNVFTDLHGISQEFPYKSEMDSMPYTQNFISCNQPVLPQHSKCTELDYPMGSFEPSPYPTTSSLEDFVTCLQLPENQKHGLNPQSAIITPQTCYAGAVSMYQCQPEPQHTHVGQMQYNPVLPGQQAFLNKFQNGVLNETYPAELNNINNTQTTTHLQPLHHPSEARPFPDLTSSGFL
JMH597 growth – retest: inhibitors of Vibrio harveyi JMH597 growth. shares compounds with AI-2 QS modul. OD600 absorbance, 9 h; lacks LuxN and CqsS sensors. growth inhibition, % at 7.5 µM. 750 compounds, 1% hits. AID 2726;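 active = every replicate shows growth inhibition above 50%; inconclusive = at least half, but not all, replicates pass that cutoff; inactive = fewer than half of replicates pass it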
BB721 const-QS lum – retest counter-screen: luminescence loss in constitutive-on quorum sensing strain BB721. 750 compounds, 95% hits. inhibition, % at 7.5 µM. Vibrio harveyi BB721 luminescence, 9 h. shares compounds with AI-2 QS modul;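 active = inhibition above about 80% in every replicate, not just on average, limit read from the data; inconclusive = at least half of replicates past the limit, but not all; inactive = fewer than half of replicates past the limit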
BB721 growth – retest: blocks Vibrio harveyi BB721 growth. shares compounds with AI-2 QS modul. OD600 absorbance, 9 h. growth inhibition, % at 7.5 µM. 750 compounds, 3% hits. AID 2728;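 active = every replicate shows growth inhibition above 50%; inconclusive = at least half but not all replicates above 50% inhibition; inactive = under half of replicates above 50% inhibition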
JMH597 AI-2 mod – Vibrio harveyi AI-2 signaling luminescence modulation – JMH597 strain, confirmation; shares compounds with AI-2 QS modul; Vibrio harveyi JMH597 AI-2 quorum sensing luminescence, 9 h; luxN and CqsS knockout, AI-2 only; inhibition, % at 7.5 µM; 750 compounds, 97% hits;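 active = every replicate shows more than 75% inhibition of signal versus neutral control wells; inconclusive = half to three quarters of replicates exceed 75% inhibition; inactive = fewer than half of replicates exceed 75% inhibition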
* marks the source's active call; other numbers are inactive results; ? = inconclusive; . = no result given. In the library only some 4.4% were active in any assay of this set; here they are far more common.

SMILES | bovine MsrA act | m5-HT2A agonist | MsrA inh | Tb MetRS inh | AI-2 QS modul | AHR act | JMH597 growth | BB721 const-QS lum | BB721 growth | JMH597 AI-2 mod
CC(=O)Nc1ccc(C(=O)OCc2ccc(F)cc2)cc1 | -7 | 0 | 0 | -1 | -83* | -2 | 11 | 93* | 31 | 92*
COc1ccc2cc(CNCCOCCOCCNCc3ccc4cc(OC)ccc4c3)ccc2c1 | 1 | -6 | -2 | 0 | . | . | . | . | . | .
CCN(CC)S(=O)(=O)c1ccc(Oc2cccc(C(C)=O)c2)nc1 | 3 | -7 | 0 | 0 | -85* | 0 | 2 | 95* | -8 | 96*
CCCCn1c(=O)c2ccccc2n2c(=S)[nH]nc12 | 4 | 8 | 1 | 0 | 14 | 4 | . | . | . | .
Fc1ccc(-c2nnn(Cc3nc4ccccc4s3)n2)cc1 | -8 | 0 | 0 | -1 | -90* | 6 | 22 | 98* | 25 | 98*
O=C(Cc1ccccc1F)Nc1ccc(SC(F)F)cc1 | -3 | 1 | -2 | 0 | -83* | 11 | 23 | 94* | 26 | 94*
O=C(Nc1cc(Cl)ccc1-n1cncn1)c1cc(F)cc(F)c1 | -3 | -1 | -2 | -1 | 30 | 41 | . | . | . | .
Cc1ccc(NC(=O)Cn2nnc3ccccc3c2=O)cc1 | 0 | 0 | 0 | -1 | -84* | 3 | -7 | 97* | -3 | 98*
O=C(Nc1ccc2c(c1)OCO2)OCc1ccccc1 | -3 | -4 | . | 0 | -93* | -5 | -4 | 98* | 18 | 98*
O=C(COc1ncnc2ccccc12)Nc1cccc([N+](=O)[O-])c1 | 0 | 1 | 0 | 1 | -96* | 0 | -9 | 98* | -41 | 99*
COC(=O)c1ccc(COc2ccc(/C=C(\C#N)c3nc4ccccc4[nH]3)cc2OC)o1 | -2 | 0 | 1 | 2 | 37 | 6 | . | . | . | .
O=c1cnc2ccccc2n1Cc1ccccc1C(F)(F)F | -2 | -10 | 0 | 1 | . | -1 | . | . | . | .
COc1ccccc1/C=C/C(=O)NCCC1=CCCCC1 | -3 | -3 | 0 | 1 | 17 | 16 | . | . | . | .
CSCCC1NC(=O)N(CC(=O)Nc2ccc(N3CCCCC3)cc2)C1=O (stereo not drawn) | 0 | 1 | 1 | 0 | -82* | 11 | -2 | 91* | -11 | 95*
C/C(N)=C(/C#N)C(=O)CSc1nnc(SCc2ccc(Cl)cc2)s1 | -2 | -5 | 1 | 0 | 25 | -1 | . | . | . | .
CCCCOC(=O)Nc1ccc(S(=O)(=O)Nc2ncccn2)cc1 | -10 | 3 | 0 | -1 | -91* | 3 | -16 | 96* | -18 | 97*
Cc1occc1C(=O)NNC(=O)Nc1ccc(Cl)c(Cl)c1 | -3 | 0 | -1 | 0 | -86* | 3 | 16 | 93* | 5 | 94*
CC1CN(C(=O)CCC(=O)NCCCN2CCN(Cc3ccccc3)CC2)c2cc(Cl)ccc2O1 (stereo not drawn) | 2 | -17 | -1 | 0 | 42 | 1 | . | . | . | .
O=C1COc2ccc(C(=O)COC(=O)Cc3ccccc3F)cc2N1 | -2 | -4 | -1 | 0 | -83* | -1 | 3 | 88* | 0 | 91*
COc1cc(NC(=O)Cn2ncc(Cl)c(Cl)c2=O)c(C)cc1[N+](=O)[O-] | -4 | -2 | 1 | -1 | -80* | . | 4 | 93* | 3 | 94*
COc1ccc(CNC(=O)Oc2ccccc2)cc1Cl | -1 | 2 | 1 | 0 | -80* | 4 | 14 | 97* | 36 | 97*
Cc1ccccc1-c1nnc(SCc2ccccc2)o1 | 2 | -3 | 0 | 0 | -96* | -4 | 11 | 99* | 8 | 99*
O=C1CC(SCCO)C(=O)N1c1ccc(Oc2ccccc2)cc1 (stereo not drawn) | -3 | 0 | 2 | 0 | -83* | -1 | 5 | 91* | 13 | 92*
COc1ccc(S(=O)(=O)Nc2ccc3c(c2)C(=O)N([C@@H](C)CO)C[C@@H](C)[C@H](CN(C)S(=O)(=O)c2ccc(F)cc2)OCCCC[C@H](C)O3)cc1 | -12 | 3 | 1 | 1 | . | . | . | . | . | .
Cc1[nH]c(C)c(S(=O)(=O)NCc2ccc(F)cc2)c1C(=O)N1CCCCC1 | -2 | -4 | -1 | 0 | 4 | 2 | . | . | . | .
SMILES | bovine MsrA act | m5-HT2A agonist | MsrA inh | Tb MetRS inh | AI-2 QS modul | AHR act | JMH597 growth | BB721 const-QS lum | BB721 growth | JMH597 AI-2 mod
O=C(CCc1cn2ccccc2n1)NC1CCCc2c1cnn2-c1ccccc1F (stereo not drawn) | 0 | -3 | 0 | 0 | 6 | 1 | . | . | . | .
O=C(Nc1cc(-c2ccccc2)[nH]n1)c1ccc(Cl)cc1 | -1 | -1 | 1 | 3 | -82* | 1 | 16 | 96* | 22 | 96*
CCN1CCN(c2ccc(S(=O)(=O)N3CCCCC3)cc2NC(=O)c2ccc(C)c(C)c2)CC1 | -1 | -8 | 1 | 0 | . | . | . | . | . | .
Cc1ccc(C(=O)c2c3ccc([N+](=O)[O-])cc3[n+]([O-])n2CCC(N)=O)cc1 | . | . | 1 | . | 11 | 4 | . | . | . | .
OC(c1ccccc1)(c1ccccc1)C1CCN(CCCOc2ccc(-c3cncnc3)cc2)CC1 | . | . | -1 | . | . | . | . | . | . | .
Cc1cccc(NC(=O)CO/N=C/c2ccc3c(c2)OCO3)c1 | -7 | -1 | 0 | 0 | -89* | 7 | 12 | 96* | 22 | 97*
COC(=O)c1cccc(NC(=S)NCc2ccc(Cl)cc2)c1 | 1 | -5 | 0 | 0 | -83* | 3 | -24 | 90* | 3 | 92*
O=C(COC(=O)c1ccc(Br)o1)Nc1ccc(S(=O)(=O)N2CCCC2)cc1 | -4 | -1 | 0 | 0 | -94* | 2 | 0 | 99* | -4 | 100*
Cc1cc(C(=O)NNC(=O)Nc2cccc(C(F)(F)F)c2)no1 | -11 | 6 | 0 | -1 | -90* | -2 | -7 | 98* | -14 | 98*
Cn1c(=O)n(C)c2cc(NC(=O)CCl)ccc21 | -9 | -4 | -1 | -1 | -88* | -3 | 16 | 87* | 42 | 89*
COc1ccc(CNC(=O)c2cc(-c3cc(C)ccc3O)n[nH]2)cc1 | -2 | -2 | -1 | 0 | -79* | 3 | -33 | ? | -13 | 84*
Cc1ccc(NC(=O)CCc2ccc(C)o2)cc1 | 0 | 1 | 0 | 0 | ? | 0 | 23 | 87* | 2 | 92*
O=C(CNc1ccc2ccccc2c1)N/N=C/c1ccc(C(=O)O)cc1 | -9 | -1 | 2 | -1 | 13 | 24 | . | . | . | .
Cc1ccc(Nc2c(-c3ccccc3)nc3cnccn23)cc1 | -6 | 0 | 0 | 0 | 11 | 3 | . | . | . | .
